Published values from different studies.
Protocols differ between the studies behind these lines. pIC50: −log10 of the molar value.
Read-out: cell growth or viability

SMILES | cell line | method | concentration | time | quantity | result
OCc1ccc(-c2nn(Cc3ccncc3)c3cccnc23)o1 | RBE | ATP luminescence |  |  | pIC50 | 5.06
CC(=O)OC[C@H]1O[C@@H](n2cnc(N)nc2=O)[C@H](OC(C)=O)[C@@H]1OC(C)=O | HBL1 | ATP luminescence | 1 µM | 5 days | viability | 94.3%
CN(C)CCN(C)C(=O)c1ccc(-c2nc3ccc4[nH]ncc4c3c3c2CCCCC3)nc1 | MV4-11 | resazurin |  | 72 h | GI50 | 1200 nM
OCc1ccc(-c2nn(Cc3ccccc3)c3ccccc23)s1 | RBE | ATP luminescence | 46 µM | 72 h | inhibition | 30%
NCCC(=O)Nc1ccccc1/N=c1\cc(-c2ccc3nc(N)oc3c2)oc2ccc(F)cc12 | MDA-MB-468 | CCK-8 | 1 µM |  | inhibition | 59.8%
O=C(/C=C/c1cccc(C(=O)NO)c1)NO | HBL1 | ATP luminescence | 0.1 µM | 5 days | viability | 119%
O=C(NCCN1CCCC1)c1ccc(-c2nc3ccc4[nH]ncc4c3c3c2CCCC3)cc1 | MV4-11 | resazurin |  | 72 h | GI50 | 366 nM
CCN(Cc1ccc(C)cc1)c1ccc(CO)c(Cl)c1 | RBE | ATP luminescence | 46 µM | 72 h | inhibition | 95%
NCCC(=O)Nc1ccc(/N=c2\cc(-c3ccc4c(c3)OCO4)oc3ccccc23)cc1 | MDA-MB-468 | CCK-8 | 1 µM |  | inhibition | 6.16%
Cc1n[nH]c2ccc3nc(-c4ccc(C(=O)NCCN(C)C)cc4F)c4c(c3c12)CCCC4 | MV4-11 | resazurin |  | 72 h | GI50 | 27 nM
NCC(=O)Nc1ccccc1/N=c1\cc(-c2ccc3c(c2)OCCO3)oc2cc(F)ccc12 | MDA-MB-468 | CCK-8 | 1 µM |  | inhibition | 11.8%
OCc1coc(-c2nn(Cc3ccccc3)c3ccccc23)n1 | RBE | ATP luminescence | 46 µM | 72 h | inhibition | 32%
O=C(NC1CCCCC1)c1ccc(-c2nc3ccc4[nH]ncc4c3c3c2CCCC3)cc1 | MV4-11 | resazurin |  | 72 h | GI50 | 4300 nM
CS(=O)(=O)NCCC(=O)Nc1ccccc1/N=c1\cc(-c2ccc3nc(N)oc3c2)oc2ccccc12 | MDA-MB-468 | CCK-8 | 1 µM |  | inhibition | 3.19%
OCc1ccc(-c2nn(Cc3cccc(Cl)c3)c3ccccc23)o1 | RBE | ATP luminescence | 46 µM | 72 h | inhibition | 75%
CN(C)CCNC(=O)c1ccc(-c2nc3ccc4[nH]ncc4c3c3c2CCCCC3)c(F)c1 | MV4-11 | resazurin |  | 72 h | GI50 | 11 nM
NCC(=O)Nc1ccccc1/N=c1\cc(-c2ccc3c(c2)OCO3)oc2ccccc12 | MDA-MB-468 | CCK-8 | 1 µM |  | inhibition | 3.86%
OCc1ccc(-c2nn(Cc3ccccc3F)c3ccccc23)o1 | RBE | ATP luminescence | 46 µM | 72 h | inhibition | 68%
NCCCCC(=O)Nc1ccccc1/N=c1\cc(-c2ccc3c(c2)OCO3)oc2ccccc12 | MDA-MB-468 | CCK-8 | 1 µM |  | inhibition | -0.27%
CN(C)CCN(C)C(=O)c1ccc(-c2nc3ccc4[nH]ncc4c3c3c2CCCCC3)cn1 | MV4-11 | resazurin |  | 72 h | GI50 | 581 nM
